Test results: ChEMBL document CHEMBL1687892, “Potent agonists of the protease activated receptor 2 (PAR2)” (J Med Chem, 2011)
Calls of active or inactive are those of the source. The calls are words filed in the database; no cut-off is given here.

Key:
Assay type in all cases: functional, cell-based
[1] = molecular target: Proteinase-activated receptor 2 (Homo sapiens) (UniProt P55085); assay: Agonist activity at human PAR2 expressed in human HeLa cells assessed as increase in intracellular calcium levels at 5 uM by fura-2-AM dye based digital imaging microscopy
Chain of Proteinase-activated receptor 2 (Homo sapiens) (P55085 whole entry): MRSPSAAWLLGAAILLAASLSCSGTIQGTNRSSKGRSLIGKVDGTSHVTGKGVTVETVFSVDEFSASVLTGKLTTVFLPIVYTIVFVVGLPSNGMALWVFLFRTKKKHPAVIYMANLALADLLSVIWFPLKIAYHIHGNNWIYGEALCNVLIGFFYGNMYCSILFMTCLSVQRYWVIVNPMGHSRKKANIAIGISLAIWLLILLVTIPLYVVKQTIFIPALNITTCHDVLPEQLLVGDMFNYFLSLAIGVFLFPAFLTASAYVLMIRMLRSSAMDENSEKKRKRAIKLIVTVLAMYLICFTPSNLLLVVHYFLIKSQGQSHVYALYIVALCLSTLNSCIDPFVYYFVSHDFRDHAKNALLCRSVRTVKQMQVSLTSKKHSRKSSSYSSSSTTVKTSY

[2] = molecular target: Proteinase-activated receptor 2 (Homo sapiens) (UniProt P55085); assay: Agonist activity at human PAR2 expressed in rat kNRK cells assessed as increase in intracellular calcium levels at 5 uM by fura-2-AM dye based digital imaging microscopy
Outline: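 Cells transfected with human PAR2 (HeLa-PAR2 or kNRK-PAR2) were compared with low-expressing or plasmid-control cells of the same line. Cells were grown on matrix-coated coverslips and loaded with fura-2. 5 μM agonist was added, and mean [Ca2+]i of all cells in the field (~90) was imaged every 0.6 s, ± SEM.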

[3] = molecular target: Proteinase-activated receptor 2 (Homo sapiens) (UniProt P55085); assay: Agonist activity at PAR2 in human 16HBE14o cells assessed as activated cells at […] by intracellular calcium mobilization fura-2-AM assay
[4] = molecular target: Proteinase-activated receptor 2 (Homo sapiens) (UniProt P55085); assay: Agonist activity at PAR2 in human 16HBE14o cells assessed as activated cells at 100 uM by intracellular calcium mobilization fura-2-AM assay
Outline: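 16HBE14o- cells were grown 5–7 days on matrix-coated coverslips, loaded with fura-2, and imaged by digital microscopy over 3 min (80–100 cells). A cell counted as activated if [Ca2+]i rose to ≥200 nM from a resting 50–75 nM, scored as % of cells. Doses ran from 100 μM down to 250 nM. EC50 came from % responding. Mean ± SEM, N ≥ 2 at 100 μM, N ≥ 4 otherwise.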

[5] = molecular target: Proteinase-activated receptor 2 (Homo sapiens) (UniProt P55085); assay: Agonist activity at PAR2 in human 16HBE14o cells assessed as increase in intracellular calcium levels at […] by in vitro physiological response assay

`CC[C@H](C)[C@H](NC(=O)[C@H](CC(C)C)NC(=O)c1ccc(N)nc1)C(=O)NCC(=O)N[C@@H](CCCNC(=N)N)C(=O)N[C@@H](CC(C)C)C(N)=O` was tested, and the Activity [1] was “Active” and the Activity [2] was “Active”.
`CC[C@H](C)[C@H](NC(=O)[C@H](CC(C)C)NC(=O)c1csc(N)n1)C(=O)NCC(=O)N[C@@H](CCCNC(=N)N)C(=O)N[C@@H](CC(C)C)C(N)=O` was tested, and the Activity [1] was “Active” and the Activity [2] was “Active”.
`CC[C@H](C)[C@H](NC(=O)[C@H](CC(C)C)NC(=O)CC#N)C(=O)NCC(=O)N[C@@H](CCCNC(=N)N)C(=O)N[C@@H](CC(C)C)C(N)=O` was tested, and the Activity [3] was “inactive” and the Activity [4] was “Active”.
`CC[C@H](C)[C@H](NC(=O)[C@H](CC(C)C)NC(=O)c1ccnc(N)c1)C(=O)NCC(=O)N[C@@H](CCCNC(=N)N)C(=O)N[C@@H](CC(C)C)C(N)=O` was tested, and the Activity [3] was “inactive”, the Activity [5] was “inactive” and the Activity [4] was “Active”.
`CC[C@H](C)[C@H](NC(=O)[C@H](CC(C)C)NC(=O)CCN1CCCCC1)C(=O)NCC(=O)N[C@@H](CCCNC(=N)N)C(=O)N[C@@H](CC(C)C)C(N)=O` was tested, and the Activity [4] was 0%.
In the case of `CC[C@H](C)[C@H](NC(=O)[C@H](CC(C)C)NC(=O)c1ccc(S(N)(=O)=O)cc1)C(=O)NCC(=O)N[C@@H](CCCNC(=N)N)C(=O)N[C@@H](CC(C)C)C(N)=O`, the Activity [3] is reported as “inactive” and the Activity [4] is reported as “Active”.
`CC[C@H](C)[C@H](NC(=O)[C@H](CC(C)C)NC(=O)Cc1c[nH]c2ccccc12)C(=O)NCC(=O)N[C@@H](CCCNC(=N)N)C(=O)N[C@@H](CC(C)C)C(N)=O` showed an Activity [4] of 0%.
In the case of `CC[C@H](C)[C@H](NC(=O)[C@H](CC(C)C)NC(=O)c1cccnc1N)C(=O)NCC(=O)N[C@@H](CCCNC(=N)N)C(=O)N[C@@H](CC(C)C)C(N)=O`, the Activity [3] is reported as “inactive”, the Activity [5] is reported as “inactive” and the Activity [4] is reported as “Active”.
Work on `CC[C@H](C)[C@H](NC(=O)[C@H](CC(C)C)NC(=O)c1cccnc1O)C(=O)NCC(=O)N[C@@H](CCCNC(=N)N)C(=O)N[C@@H](CC(C)C)C(N)=O` yielded an Activity [4] of 0%.
For `CC[C@H](C)[C@H](NC(=O)[C@H](CC(C)C)NC(=O)c1nc(N)n[nH]1)C(=O)NCC(=O)N[C@@H](CCCNC(=N)N)C(=O)N[C@@H](CC(C)C)C(N)=O`, the Activity [3] was “inactive”, the Activity [5] was “inactive” and the Activity [4] was “Active”.
Compound `CC[C@H](C)[C@H](NC(=O)[C@H](CC(C)C)NC(=O)c1cccc2[nH]ccc12)C(=O)NCC(=O)N[C@@H](CCCNC(=N)N)C(=O)N[C@@H](CC(C)C)C(N)=O` has an Activity [4] of 0%.
`CC[C@H](C)[C@H](NC(=O)[C@H](CC(C)C)NC(=O)c1cnccn1)C(=O)NCC(=O)N[C@@H](CCCNC(=N)N)C(=O)N[C@@H](CC(C)C)C(N)=O` was tested, and the Activity [3] was “inactive” and the Activity [4] was “Active”.
`CC[C@H](C)[C@H](NC(=O)[C@H](CC(C)C)NC(=O)COCC(=O)O)C(=O)NCC(=O)N[C@@H](CCCNC(=N)N)C(=O)N[C@@H](CC(C)C)C(N)=O` gave an Activity [4] of 0%.
